Compound activity: PubChem BioAssay, The Scripps Research Institute Molecular Screening Center
Compounds with a hit are over-represented: about 4.2% of the library has one in this group of screens.
TAAR1 antag: antagonists of human TAAR1 | CHO RD-HGA16 TAAR1, Fluo-8 calcium fluorescence, antagonist | inhibition, % at 3 µM | 1.5% of 360,000 active;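 active means inhibition above a per-plate cutoff, the mean inhibition of test compounds on that plate plus 3 SD, cut at about 49% in these data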;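 further: 0% = DMSO plus EC80 beta-PEA response and 100% = DMSO alone without agonist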
Target sequence (Q96RJ0 whole entry, looked up): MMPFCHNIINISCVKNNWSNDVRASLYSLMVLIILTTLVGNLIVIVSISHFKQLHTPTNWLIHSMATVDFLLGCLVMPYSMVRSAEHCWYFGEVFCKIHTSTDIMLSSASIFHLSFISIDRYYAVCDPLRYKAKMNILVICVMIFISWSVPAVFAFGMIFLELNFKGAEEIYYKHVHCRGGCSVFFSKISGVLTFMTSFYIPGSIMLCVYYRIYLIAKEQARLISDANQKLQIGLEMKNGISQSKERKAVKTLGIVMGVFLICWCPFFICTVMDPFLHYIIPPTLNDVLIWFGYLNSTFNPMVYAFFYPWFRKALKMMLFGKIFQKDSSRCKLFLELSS
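Assay system: CHO-derived RD-HGA16 cells stably expressing human TAAR1 plus Gα16. Timing: 140 s kinetic read after compound, 140 s after agonist. Technique: kinetic Fluo-8 calcium fluorescence measurement. Measure: % inhibition of agonist calcium response.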
CHO parental Ca: counter-screen: ATP calcium response change in parental CHO cells | parental CHO-K1, ATP-induced calcium, Fluo-8 fluorescence | inhibition, % at 5.6 µM | 0.63% of 330,000 active | AID 463079;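 active means inhibition above that plate's mean sample inhibition plus 3 SD, cut at about 26% in these data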;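 further: 0% = ATP-challenged DMSO wells and 100% = DMSO wells without ATP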
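Material – parental CHO cells · Reagent – ATP stimulus · Compound – single nominal dose of 5.6 µM per compound · Detection – Fluo-8 fluorescence · Read-out basis – percent inhibition of calcium signal · Controls – ATP-challenged DMSO wells low, unchallenged DMSO wells high · Repeats – no replicates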
GalR3 antagonist: blocks the human galanin receptor 3. 0.44% of 360,000 active. AID 651719. O60755. HEK293 GalR3-CNG cAMP membrane potential fluorescence; galR3 body fused to GalR1 C-terminus. inhibition, % at 3 µM;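 active means inhibition above the screen-wide average plus 3 SD, cut at about 13% in these data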;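 further: forskolin and galanin both at EC90 stimulate the cells; cAMP rise reported by CNG channel membrane potential dye signal; 0% = forskolin plus galanin with DMSO and 100% = forskolin alone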
Target sequence (O60755 1-299 limits assumed): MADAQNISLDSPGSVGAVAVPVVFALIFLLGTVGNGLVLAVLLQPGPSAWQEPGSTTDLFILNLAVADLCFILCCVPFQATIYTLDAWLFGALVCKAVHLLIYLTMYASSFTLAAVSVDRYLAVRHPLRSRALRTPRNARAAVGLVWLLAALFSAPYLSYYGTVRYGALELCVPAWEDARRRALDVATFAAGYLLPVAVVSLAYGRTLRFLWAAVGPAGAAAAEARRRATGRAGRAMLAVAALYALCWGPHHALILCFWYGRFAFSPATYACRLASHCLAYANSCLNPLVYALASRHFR
OX1R antag-1: antagonists of human orexin 1 receptor; O43613; CHO/OX1R cells, Fluo-8 calcium fluorescence, orexin A; inhibition, % at 5 µM; 0.43% of 330,000 active; AID 434989;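 active means inhibition above its plate's threshold, mean inhibition of all tested compounds on the plate plus 3 SD, cut at about 37% in these data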;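 further: 0% = orexin A challenge wells and 100% = SB-334867-A antagonist wells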
OX1R antag-2: blocks the human orexin 1 receptor. O43613. OX1R-expressing cells, FRET antagonist read-out. inhibition, % at 6.6 µM. 1.8% of 330,000 active. AID 485270; in the data active means inhibition mostly above about 38%, no sharp cut-off; inactive means mostly below about 40%;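 further: 0% = agonist challenge alone and 100% = reference antagonist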
TAAR1 agonist: agonists of human TAAR1. activation, % at 3 µM. 0.99% of 360,000 active. Q96RJ0. AID 624467. CHO RD-HGA16 TAAR1, Fluo-8 calcium fluorescence; vehicle wells 0%, saturating PEA agonist 100%;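 active means activation above the mean activation of all test compounds in the run plus 3 SD, cut at about 38% in these data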
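Assay system: CHO-derived RD-HGA16 cells with stable Gα16 and human TAAR1; timing: 17-24 h seeding, 75 min 37 °C dye, 30 min RT; read-out: % activation from peak over basal fluorescence ratio, DMSO-to-PEA scaled; measured by: kinetic Fluo-8 calcium fluorescence; benchmarks: low control DMSO, high control PEA (EC100); doses: 3 µM single concentration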
Active calls of the source: *; . = not tested or not shown.

SMILES	TAAR1 antag	CHO parental Ca	GalR3 antagonist	OX1R antag-1	OX1R antag-2	TAAR1 agonist
CCN(CC)S(=O)(=O)c1ccc(Cl)c(NC(=O)COc2ccc(OC)cc2)c1	58*	21	-7	2	13	27
COc1cc(-c2nnc(COC(=O)C3c4ccccc4Oc4ccccc43)o2)cc(OC)c1OC	40	-13	-6	-12	43*	6
CC(C)(C)S(=O)N1Cc2cc(C(=O)N[C@@H]3CCN(Cc4ccccc4)C3)nc(-c3cccc(-c4cc5ccccc5o4)c3)c2[C@@H]1CCO (stereo partly specified)	59*	.	-5	.	.	13
COc1ccc(NC(=O)CC2C(=O)N(Cc3ccccc3)C(=S)N2CCN2CCOCC2)cc1 (stereo unspecified)	-21	-9	-5	-27	19	6
N=c1n(Cc2ccc(Cl)cc2)c2ccccc2n1CC(O)COc1ccccc1 (stereo unspecified)	-4	72*	-6	75*	7	34
Cc1ccccc1S(=O)(=O)N1CCCc2nc(-c3ccc(F)cc3)ccc21	19	.	-8	.	.	5
COC(=O)C1=C(C)NC2=C(C(=O)CCC2)C1c1ccc(-c2ccsc2C(=O)OC)o1 (stereo unspecified)	28	-3	-3	8	12	45*
COc1cccc(/C=C2/SC(=S)N(CCCC(=O)Nc3ccc(O)cc3)C2=O)c1	-24	-9	0	10	73*	-1
N#C/C(=C\c1cccc(OC(=O)c2cccs2)c1)C(N)=O	-13	-4	-3	-17	17	-3
COc1ccc(-c2cc(=Nc3c(C)n(C)n(-c4ccccc4)c3=O)c3ccccc3o2)cc1	7	-10	-3	-12	55*	0
Cc1occc1-c1n[nH]c(=S)n1C	-19	2	13*	12	13	1
CCOC(=O)C1=CCC(c2ccc(Cl)cc2)N(S(=O)(=O)c2ccc(C)cc2)C1 (stereo unspecified)	4	.	-7	.	.	3
NC(=O)CSc1nnc(-c2ccc([N+](=O)[O-])cc2)o1	-15	12	0	-11	55*	0
CC(C)C[C@H]1CN=C(Nc2ccccc2)N1CC1CCCC1	-8	-16	-10	-11	23	7
O=C1CC(c2cccs2)CC(O)=C1C=NCCN1CCNCC1 (stereo unspecified)	4	-9	-12	-7	24	2
CCOC(=O)N1CCN(C(=O)C(C)N(c2ccccc2)S(C)(=O)=O)CC1 (stereo unspecified)	-6	-4	-6	-10	9	7
Cc1sc2ncnc(N3CCC(C(=O)Nc4ccc(OC(F)F)c(Cl)c4)CC3)c2c1C	28	-8	-4	17	30*	6
Cc1ccc2c(c1)sc(-c1ccc(N(C)C)cc1)[n+]2C	14	42*	1	10	40*	1
CCc1ccccc1N1C(=O)CN(Cc2cc(OC)c(OC)c(OC)c2)C1=S	12	-15	-10	-6	37*	7
CS(=O)(=O)N1CCN(C(=O)c2cc(-c3cccnc3)nc3ccc(Br)cc23)CC1	46	1	-1	-31	15	18
CCc1ccc(C2C(C#N)=C(N)SC(N)=C2C#N)cc1	32	9	-3	-3	26	43*
COc1cc(-c2nc(CN3CCCN(C(=O)c4ccco4)CC3)c(C)o2)ccc1F	0	-29	2	-32	8	4
O=C(Nc1ccc(Cl)c(Cl)c1)OCc1cccnc1	4	76*	-1	40	75*	14
CC(C)CC(NC(=O)c1ccc(Cl)cc1)C(=O)OCC(=O)c1ccc2c(c1)NC(=O)CO2 (stereo unspecified)	-1	63*	-7	65*	42	1
c1ccc(N2CCN(Cc3ccc4c(c3)OCO4)CC2)nc1	-26	2	-7	-9	2	3
SMILES	TAAR1 antag	CHO parental Ca	GalR3 antagonist	OX1R antag-1	OX1R antag-2	TAAR1 agonist
CC(=O)Nc1ccc(CCc2nc3ccccc3[nH]2)cc1	-9	4	-10	2	4	5
O=C(Nc1ccccn1)c1ccc([N+](=O)[O-])o1	.	-1	.	-6	72*	.
CCCCc1cc(=O)oc2cc(C)cc(OCC(=O)O)c12	-4	3	-5	3	13	7
COCCCNC(=O)CSc1nc2c(sc3ccccc32)c(=O)n1CCCC(=O)NCC1CCCO1 (stereo unspecified)	-2	-9	7	-16	6	5
Cc1ccc(CCNC(=O)C2CCN(S(=O)(=O)c3ccc4c(c3)NC(=O)C(C)S4)CC2)cc1 (stereo unspecified)	61*	2	-10	-6	12	13
CCCCCCCC/C=C\CCCCCCCC(=O)NCCc1ccc(O)c(O)c1	3	36*	0	16	8	14
COc1ccccc1NC(=O)Cn1nnc(-c2ccccc2NS(=O)(=O)c2ccccc2)n1	57*	18	2	15	33	3
Cc1ccc(-c2csc(NC(=O)c3c(C)noc3C)n2)cc1	5	-28	-2	-6	7	6
N#Cc1cccc(C#N)c1Oc1ccc(S(=O)(=O)Nc2ccc(Cl)cc2)cc1	12	43*	4	13	13	18
COCC(=O)NC1CCN(CC(=O)Nc2ccc(OC)cc2[N+](=O)[O-])CC1	-13	-1	0	-21	41*	2
COc1ccc(C(=O)Nc2nc(CC(=O)NCCc3cccc(OC)c3)cs2)cc1	31	-13	0	-13	44	3
CCC(Sc1nc2ccsc2c(=O)n1Cc1ccc(C(=O)O)cc1)C(=O)Nc1ccc(C)c(Cl)c1 (stereo unspecified)	58*	31	4	26	6	12
O=[N+]([O-])c1ccccc1Nc1cccc(F)c1	-17	.	-5	.	.	-3
COc1ccc(-c2csc(=Nc3c(C)n(C)n(-c4ccccc4)c3=O)n2C(C)(C)C)cc1	4	-15	-6	-17	10	1
O=C(NCC(c1ccc(F)cc1)N1CCOCC1)c1ccc([N+](=O)[O-])o1 (stereo unspecified)	-14	-2	-3	9	48*	2
O=C(N/N=C/c1cn(-c2cccs2)nc1-c1ccccc1)c1ccccc1Cl	28	-1	-4	-14	12	3
Cc1ccc(C(=O)Nc2nc(-c3ccc(F)cc3)cs2)o1	16	-17	-11	-43	28	4
COc1ccc(-n2nc(C(=O)NCC(=O)N3CCN(c4ccccn4)CC3)c3ccccc3c2=O)cc1OC	57*	-24	4	-24	14	12
O=c1c2cc(NC(=S)NC3CCN(Cc4ccccc4)CC3)ccc2nc2n1CCCCC2	-4	-28	-5	-33	19	3
